Assay outcomes as filed in PubChem.
Shown are actives, neighbours in structure and some others; about 3.1% of the full set was active somewhere.
SENP7 inh: blocks the human protease SENP7; Q9BQF6; recombinant SENP7, Z-RLRGG-aminoluciferin luminescence, 40 min; inhibition, % at 5 µM; 330,000 tested, 1.5% active; AID 434973;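 active = inhibition above about 50% at the single test dose, limit read from the data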
SENP6 block: blocks the human protease SENP6; Q9GZR1; Recombinant SENP6 catalytic domain, aminoluciferin luminescence; inhibition, % at 10 µM; 330,000 tested, 1.8% active;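 active = inhibition above about 50% at the single tested dose, limit read from the data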
SENP8 block-1: inhibitors of human SENP8 protease | recombinant SENP8, Nedd8 substrate fluorescence | inhibition, % at 20 µM | 360,000 tested, 0.64% active; in the data active = inhibition mostly above about 40%, no sharp cut-off; inactive = mostly below about 27%
Target sequence (Q96LD8 whole entry, looked up): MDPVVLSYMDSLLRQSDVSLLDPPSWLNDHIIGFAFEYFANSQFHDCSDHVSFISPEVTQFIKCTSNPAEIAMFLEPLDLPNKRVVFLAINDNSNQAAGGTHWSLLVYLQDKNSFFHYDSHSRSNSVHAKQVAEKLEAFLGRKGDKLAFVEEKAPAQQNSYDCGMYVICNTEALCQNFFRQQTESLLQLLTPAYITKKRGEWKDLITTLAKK
SENP8 block-2: inhibitors of human SENP8 protease. purified SENP8, Z-RLRGG-aminoluciferin cleavage, luminescence. inhibition, % at 10 µM. 330,000 tested, 1.2% active. AID 2540; in the data active = inhibition above about 50%
Apaf1 inhib: human Apaf-1 inhibition | O14727 | reconstituted apoptosome caspase-3 activity, DEVD-Rh110 fluorescence | inhibition, % at 20 µM | 330,000 tested, 0.71% active; active = inhibition of at least 40% at 20 µM
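Material: biochemical Apaf-1 apoptosome reconstitution. Medium: Hepes buffer, pH 7.5. Also added: cytochrome c activation, bis-DEVD rhodamine 110 substrate. Timing: 30 min compound preincubation, 50 min activation, room temperature. Measured by: rhodamine 110 fluorescence at Ex 480/Em 540 nm.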
UBC13 inh: blocks human UBC13 polyubiquitin chain formation; P61088; TR-FRET; inhibition, % at 20 µM; 330,000 tested, 0.47% active; AID 485273; in the data active = inhibition above about 45%, passing the limit was not always enough
Target sequence (P61088 whole entry, looked up): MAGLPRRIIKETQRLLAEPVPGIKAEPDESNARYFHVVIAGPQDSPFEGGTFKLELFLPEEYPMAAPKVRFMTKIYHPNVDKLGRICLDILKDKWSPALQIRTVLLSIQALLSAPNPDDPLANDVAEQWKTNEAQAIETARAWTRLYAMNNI
SENP8 confirm: confirmation of human SENP8 protease inhibitors | shares compounds with SENP7 inh | Recombinant SENP8, Z-RLRGG-aminoluciferin luminescence, 60 min | inhibition, % at 12.5 µM | 6,200 tested, 40% active | AID 488912;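 active = mean inhibition across replicates above about 50%, limit read from the data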
SENP6 confirm: confirmation of human SENP6 protease inhibitors; shares compounds with SENP7 inh; recombinant SENP6, Z-RLRGG-aminoluciferin luminescence; inhibition, % at 12.5 µM; 6,200 tested, 58% active
SENP7 conf: human SENP7 inhibition, confirmed; shares compounds with SENP7 inh; 6,200 tested, 69% active; recombinant SENP7, Z-RLRGG-aminoluciferin luminescence, 40 min; inhibition, % at 12.5 µM
Casp3 SENP sel: inhibits human caspase-3 in SENP selectivity test; shares compounds with SENP7 inh; purified caspase-3, Z-DEVD-aminoluciferin luminescence, 60 min; inhibition, % at 12.5 µM; 6,200 tested, 60% active; AID 488918;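 active = mean inhibition above about 50%, limit read from the data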
Target sequence (P42574 28-227 limits assumed): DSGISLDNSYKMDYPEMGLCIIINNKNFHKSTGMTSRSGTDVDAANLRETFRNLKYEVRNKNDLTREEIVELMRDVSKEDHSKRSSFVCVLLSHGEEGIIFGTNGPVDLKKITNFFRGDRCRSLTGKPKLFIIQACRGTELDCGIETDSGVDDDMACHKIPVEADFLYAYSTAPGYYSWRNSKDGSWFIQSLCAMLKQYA
Luc interf: counter-screen for SENP inhibitors: luminescence interference; 6,200 tested, 39% active; shares compounds with SENP7 inh; inhibition, % at 12.5 µM; Pre-incubated SENP8/Z-RLRGG-aminoluciferin, luciferase luminescence interference; AID 488919;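 active = mean inhibition above about 50% when retested at one dose, limit read from the data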
Large screens that a line does not name were inactive (follow-up assays come after a bar, where shown).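 The calls were made as follows, unless noted: active = mean inhibition above about 50% in the one-dose retest (limit read from the data); inactive = the rest.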

O=C1CCCc2nc(N3CCc4ccccc43)ncc21	SENP7 inh 89, SENP6 block 91, SENP8 block-2 78 | SENP8 confirm inactive | SENP6 confirm inactive | SENP7 conf inactive | Casp3 SENP sel inactive | Luc interf inactive
COc1ccc(N2Cc3ccccc3C2=O)cc1	SENP7 inh 92.8, SENP6 block 87.1, SENP8 block-2 77.9 | SENP8 confirm 86.0 | SENP6 confirm 87.0 | SENP7 conf 98.0 | Casp3 SENP sel 94.4 | Luc interf 81.6
O=C(Nc1ccc2c(c1)OCO2)c1cccs1	SENP6 block 65 | SENP8 confirm inactive | SENP6 confirm inactive | SENP7 conf 72 | Casp3 SENP sel 74 | Luc interf 55
O=C(Nc1ccc(Cl)cc1)C1Cc2c(-c3cccc(F)c3)ccnc2O1 (stereo not drawn)	none (no result: SENP7 inh, SENP6 block, SENP8 block-2, Apaf1 inhib, UBC13 inh)
CCCc1noc(-c2ccc(-c3ccccc3)cc2)n1	SENP7 inh 68, SENP8 block-2 50 | SENP8 confirm inactive | SENP6 confirm inactive | SENP7 conf 55 | Casp3 SENP sel 50 | Luc interf inactive
COc1ccc(/C=C2\SC(=S)N(CCCC(=O)N3CCN(C)CC3)C2=O)cc1	SENP6 block 70.4 | SENP8 confirm 57.2 | SENP6 confirm 52.8 | SENP7 conf 76.0 | Casp3 SENP sel 54.1 | Luc interf 51.9
CCc1ccccc1Oc1nc(NCCOC)nc2cc(-c3ccccc3)sc12	none (no result: SENP7 inh, SENP6 block, SENP8 block-2, Apaf1 inhib, UBC13 inh)
CC(C)(C)c1ccc(/C=C2\SC(=O)N(CCNC(=O)c3cccc(S(=O)(=O)N4CCOCC4)c3)C2=O)cc1	SENP7 inh 90.4, SENP6 block 90.7, SENP8 block-2 81.9 | SENP8 confirm inactive | SENP6 confirm 59.0 | SENP7 conf 73.6 | Casp3 SENP sel 54.8 | Luc interf inactive
Fc1ccc(-n2nnc(-c3ccccc3Cl)n2)cc1	none
O=C(NC1CCCCC1)N1CCC(c2nc(-c3ccc(S(=O)(=O)N4CCCC4)cc3)no2)CC1	none
O=c1cc(-c2ccc3c(c2)OCCO3)oc2ccc(Cl)cc12	SENP7 inh 90.9 | SENP8 confirm inactive | SENP6 confirm inactive | SENP7 conf inactive | Casp3 SENP sel inactive | Luc interf inactive
CN(C)c1ccc(N/C=C/C(=O)c2ccc(F)cc2)cc1	SENP7 inh 100, SENP6 block 98, SENP8 block-2 94 | SENP8 confirm inactive | SENP6 confirm 61 | SENP7 conf inactive | Casp3 SENP sel 71 | Luc interf inactive
Cn1c(C(=O)NCCc2ccccc2)cc(=O)n(C)c1=O	none
COC(=O)c1c(NC(=O)c2ccccc2)sc2c1CC(C)(C)OC2	none
O=C(CCNc1ccc(F)c(Cl)c1)c1ccco1	none
Cc1ccc(S(=O)(=O)NC(=O)C2(C)CCN2C(=O)c2ccccc2)cc1 (stereo not drawn)	none (no result: SENP7 inh, SENP6 block, SENP8 block-2, Apaf1 inhib, UBC13 inh)
Cc1cc(C(=O)Nc2ccc(N3CCCCC3)cc2)no1	SENP7 inh 54 | SENP8 confirm inactive | SENP6 confirm 56 | SENP7 conf 77 | Casp3 SENP sel 81 | Luc interf inactive
Nc1ccc2c(c1)C(=O)c1ccc(Br)cc1-2	none (no result: SENP7 inh, SENP6 block, SENP8 block-2, Apaf1 inhib, UBC13 inh)
COc1cccc(COc2ccc3c(C)cc(=O)oc3c2)c1	SENP7 inh 71.3, SENP6 block 76.6, SENP8 block-2 68.1 | SENP8 confirm inactive | SENP6 confirm 75.0 | SENP7 conf 90.4 | Casp3 SENP sel 64.9 | Luc interf 62.0
Cc1ccc2nc(NC(=O)c3ccccn3)sc2c1	SENP7 inh 96, SENP6 block 96, SENP8 block-2 95 | SENP8 confirm 58 | SENP6 confirm 81 | SENP7 conf 93 | Casp3 SENP sel 84 | Luc interf inactive
CC(C)Cn1cc(C(=O)NCc2cccs2)c2c3ccccc3n(C)c2c1=O	SENP7 inh 62 | SENP8 confirm inactive | SENP6 confirm inactive | SENP7 conf inactive | Casp3 SENP sel inactive | Luc interf inactive
COC(=O)C1=CN(c2ccc3c(c2)OCO3)C(N)=C(C#N)C1c1cccc(F)c1 (stereo not drawn)	none (no result: SENP7 inh, SENP6 block, SENP8 block-2, Apaf1 inhib, UBC13 inh)
CN(C)c1ccc(/C=N\Nc2ccccn2)cc1	SENP7 inh 54, SENP6 block 68 | SENP8 confirm 58 | SENP6 confirm 57 | SENP7 conf 86 | Casp3 SENP sel 68 | Luc interf inactive
ClC1=CN(C2=NCCC2)CC1	none (no result: SENP7 inh, SENP6 block, SENP8 block-2, Apaf1 inhib, UBC13 inh)
O=C(Nc1ccccn1)c1cc2ccccc2o1	SENP7 inh 98, SENP6 block 97, SENP8 block-2 95 | SENP8 confirm 52 | SENP6 confirm 98 | SENP7 conf 101 | Casp3 SENP sel 97 | Luc interf 96
Cc1ccc(C=C2C(=O)c3ccccc3C2=O)s1	SENP7 inh 92, SENP6 block 70, SENP8 block-2 81 | SENP8 confirm 68 | SENP6 confirm 94 | SENP7 conf 99 | Casp3 SENP sel 88 | Luc interf inactive
COc1ccc(OC)c(N/C=C/C(=O)c2ccccc2)c1	SENP7 inh 101.1, SENP6 block 93.1, SENP8 block-2 94.6 | SENP8 confirm 99.7 | SENP6 confirm 100.8 | SENP7 conf 103.9 | Casp3 SENP sel 98.8 | Luc interf 94.9
Fc1cccc(/C=N/Nc2nncc3ccccc23)c1	SENP7 inh 96, SENP6 block 92, SENP8 block-2 90 | SENP8 confirm 78 | SENP6 confirm 94 | SENP7 conf 98 | Casp3 SENP sel 89 | Luc interf 61
CC1OC(CCc2cccc(Cl)c2)Cc2[nH]c(=S)[nH]c(=O)c21 (stereo not drawn)	none (no result: SENP7 inh, SENP6 block, SENP8 block-2, Apaf1 inhib, UBC13 inh)
Cc1ccc(C2=NNC(c3cccc(F)c3)S2)cc1 (stereo not drawn)	SENP7 inh 95, SENP6 block 89, SENP8 block-2 87 | SENP8 confirm inactive | SENP6 confirm 51 | SENP7 conf inactive | Casp3 SENP sel 51 | Luc interf inactive
Cc1ccc(-n2c(-c3ccncc3)nnc2-c2ccco2)cc1	none
CCN(C(=O)COC(=O)CCOc1ccc(C(C)(C)C)cc1)c1c(N)n(Cc2ccccc2)c(=O)[nH]c1=O	none (no result: SENP7 inh, SENP6 block, SENP8 block-2, Apaf1 inhib, UBC13 inh)
O=C(COc1ccccc1)NNc1nc2c(F)cc(F)cc2s1	none
Cc1ccc([C@@]2(OC(=O)c3ccccc3)C(=O)N(C(=O)OC(C)(C)C)c3ccccc32)cc1	none (no result: SENP7 inh, SENP6 block, SENP8 block-2, Apaf1 inhib, UBC13 inh)
COc1ccc(-c2cc(O)cc(O)c2)cc1	SENP7 inh 60, SENP6 block 70 | SENP8 confirm inactive | SENP6 confirm inactive | SENP7 conf 60 | Casp3 SENP sel inactive | Luc interf inactive
